Experimental findings from ChEMBL document CHEMBL1142371, “Synthesis and biological evaluation of imidazol-2-one derivatives as potential antitumor agents” (Bioorg Med Chem, 2008) are described below.

The test system of assay [1] is K562. As to the kind of experiment: Cytotoxicity against human K562 cells after 48 hrs by MTT assay. It is filed as functional, cell-based. Particulars: K562, 48 h. The method, boiled down:
(§1)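 MTT read-out after 48 h drug exposure; MTT then added for a further 4 h at 37 °C, formazan dissolved in DMSO, absorbance at 570 nm. Triplicate wells in three independent experiments; IC50 = concentration giving 50% inhibition of cell viability, values are means of three experiments.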

Assay [2] relates to Mus musculus. Briefly: Effect on body weight in mouse bearing H22 cells at 5 mg/kg/day, im after 10 days. It is filed as functional. Particulars: route intramuscular. A digest of the protocol:
(§2)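 Female tumor-bearing mice (S-180 or H-22, 2.5 × 10⁶ cells subcutaneously in armpit) dosed im once daily for 10 consecutive days; saline negative control. Initial and end body weights recorded per group.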

For assay [3], the system named is Mus musculus. Briefly: Antitumor activity in mouse xenografted with H22 cells assessed as inhibition of tumor growth at 5 mg/kg/day, im after 10 days. It is filed as functional. Particulars: 240 h, route intramuscular. A digest of the protocol:
(§3)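 S-180 or H-22 cells expanded in mice for 10 days, then 2.5 × 10⁶ viable tumor cells per mouse injected subcutaneously into the armpit of female mice (9 per treated group, 18 negative controls). Compound given im once daily for 10 consecutive days; saline negative control, cyclophosphamide 30.0 mg/kg ip positive control. Tumors excised and weighed on day 10; inhibition rate = (C − T)/C × 100 from mean tumor weights.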

Assay [4] relates to K562. Briefly: Induction of apoptosis in human K562 cells at 1 uM after 48 hrs by flow cytometry. It is filed as functional. The method, boiled down: (§4)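 K562 cells in exponential growth exposed 48 h to 0–1 µM compound. Cells washed twice in PBS, fixed in 70% ethanol at −20 °C, RNase-treated 1 h at 37 °C, stained with propidium iodide 30 min at 4 °C. DNA content by flow cytometry gives cell-cycle phase distribution and apoptotic fraction.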

Assay [5] has as its system A549. Briefly: Cytotoxicity against human A549 cells after 48 hrs by MTT assay. Particulars: A549, 48 h. It is filed as functional, cell-based. The method, boiled down: as §1
(Formazan colour is commonly taken as a measure of viable cells.)

Assay [6] deals with K562. As to the kind of experiment: Induction of apoptosis in human K562 cells at 0.1 uM after 48 hrs by flow cytometry. It is filed as functional. The method, boiled down: as §4
A general note: In flow cytometry, cells or beads pass a laser one at a time.

The subject of assay [7] is CCRF S-180. As to the kind of experiment: Antitumor activity in mouse xenografted with S180 cells assessed as inhibition of tumor growth at 15 mg/kg/day, im after 10 days. It is filed as functional. Particulars: CCRF S-180, im, 240 h, route intramuscular. The method, boiled down:
as §3

Assay [8] concerns MCF7. As to the kind of experiment: Cytotoxicity against human MCF7 cells after 48 hrs by MTT assay. It is filed as functional, cell-based. Particulars: MCF7, 48 h. The method, boiled down: as §1
The nature of assay [9]: Cytotoxicity against human ECA109 cells after 48 hrs by MTT assay. It is filed as functional, cell-based. Particulars: ECa-109, 48 h. The method, boiled down:
as §1

Assay [10] concerns PC-3. As to the kind of experiment: Cytotoxicity against human PC3 cells after 48 hrs by MTT assay. Particulars: PC-3, 48 h. It is filed as functional, cell-based. The method, boiled down:
as §1

Assay [11] relates to Bel-7402. Briefly: Cytotoxicity against human BEL-7402 cells after 48 hrs by MTT assay. It is filed as functional, cell-based. Particulars: Bel-7402, 48 h. A digest of the protocol:
as §1

Assay [12] relates to HL-60. Briefly: Cytotoxicity against human HL60 cells after 48 hrs by MTT assay. It is filed as functional, cell-based. Particulars: HL-60, 48 h. The method, boiled down: as §1
Assay [13] deals with Mus musculus. Briefly: Effect on body weight in mouse bearing S180 cells at 15 mg/kg/day, im after 10 days. Particulars: route intramuscular. It is filed as functional, CCRF S-180. The method, boiled down: as §2
For assay [14], the system named is K562. As to the kind of experiment: Cell cycle arrest in human K562 cells assessed as accumulation at G2/M phase at 0.01 uM after 48 hrs by flow cytometry. It is filed as functional. A digest of the protocol: as §4
Assay [15] has as its system Mus musculus. Briefly: Effect on body weight in mouse bearing H22 cells at 20 mg/kg/day, im after 10 days. It is filed as functional. Particulars: route intramuscular. The method, boiled down: as §2
Assay [16] in a line: Cytotoxicity against multidrug-resistant human K562R cells after 48 hrs by MTT assay. It is filed as functional, cell-based. Particulars: K-562R. A digest of the protocol:
as §1

Assay [17] has as its system Mus musculus. Briefly: Antitumor activity in mouse xenografted with H22 cells assessed as inhibition of tumor growth at 20 mg/kg/day, im after 10 days. It is filed as functional. Particulars: 240 h, route intramuscular. A digest of the protocol:
as §3

Assay [18] deals with K562. Briefly: Cell cycle arrest in human K562 cells assessed as accumulation at S phase at 0.01 uM after 48 hrs by flow cytometry. It is filed as functional. A digest of the protocol:
as §4

For the compound `COc1cc(-n2c(-c3ccc(Br)cc3)cn(C(C)=O)c2=O)cc(OC)c1OC`, the IC50 came out at 1000 nM in assay [1]; 1300 nM in [5]; 10600 nM in [8]; 3800 nM in assay [9]; 3100 nM in assay [10]; 1200 nM in assay [11]. The IC50 in [12] came out at 200 nM; in [16] it was 900 nM. Besides, the Activity in [2] was found to be 26.8 g; in assay [4] it was 78.6%; in assay [6], 45.6%; in assay [13] it was 35.1 g; in [14] it was 31%; in [15] it was 27.6 g. The Activity in [18] turned out to be 54%. In [3], the inhibition in vivo at 5 mg/kg/day turned out to be 29.4%. In addition, in assay [7], the inhibition in vivo at 15 mg/kg/day was 55.3%. The inhibition in vivo at 20 mg/kg/day in assay [17] came out at 55.5%.

For orientation: IC50 means the concentration that inhibits the measured activity by half. The term inhibition in vivo denotes the percentage by which the read-out fell short of the control.
